Source: ChEMBL document CHEMBL1629431, “Synthesis and antitumor activity of some 2, 3-disubstituted quinazolin-4(3H)-ones and 4, 6- disubstituted- 1, 2, 3, 4-tetrahydroquinazolin-2H-ones” (2010)

Columns and labels:
Assay type in all cases: functional
HL-60(TB) = assay: Growth inhibition of human HL-60(TB) cells at 10 uM after 48 hrs by coulter counter method; conditions: HL-60, 48 h, read-out: GI
Summary of the method: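 Part of the NCI 60-cell-line single-high-dose panel. Cells were seeded at 6 × 10⁴ cells/mL with test solution in duplicate wells, alongside PBS/DMSO controls at identical dilutions. Plates were held 48 h at 37 °C in a humidified 5% CO₂ incubator. Cells were then diluted 10-fold in saline and counted by Coulter counter, with counts corrected for dilution. Results are percent growth of treated cells, reported as GI %.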

K562 = assay: Growth inhibition of human K562 cells at 10 uM after 48 hrs by coulter counter method; conditions: K562, 48 h, read-out: GI
Summary of the method: (§1)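 Single high-dose NCI 60-cell-line panel screen across nine tumor subpanels. Test solutions (0.2 mL) were added in duplicate to wells holding 1.8 mL of culture at 6 × 10⁴ cells/mL. Controls got PBS and DMSO at identical dilutions. Incubation was 48 h at 37 °C in humidified 5% CO₂. Cells were diluted 10-fold in saline, Coulter-counted and dilution-corrected. Results were expressed as percent growth inhibition versus control.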

MOLT-4 = assay: Growth inhibition of human MOLT4 cells at 10 uM after 48 hrs by coulter counter method; conditions: MOLT-4, 48 h, read-out: GI; summary of the method: as §1
[1] = Growth inhibition of human […] cells at 10 uM after 48 hrs by coulter counter method; conditions: read-out: GI; summary of the method: as §1
A549 = assay: Growth inhibition of human A549 cells at 10 uM after 48 hrs by coulter counter method; conditions: A549, 48 h, read-out: GI; summary of the method: as §1
HOP-92 = assay: Growth inhibition of human HOP92 cells at 10 uM after 48 hrs by coulter counter method; conditions: HOP-92, 48 h, read-out: GI; summary of the method: as §1
NCI-H226 = assay: Growth inhibition of human NCI-H226 cells at 10 uM after 48 hrs by coulter counter method; conditions: NCI-H226, 48 h, read-out: GI; summary of the method: as §1
NCI-H23 = assay: Growth inhibition of human NCI-H23 cells at 10 uM after 48 hrs by coulter counter method; conditions: NCI-H23, 48 h, read-out: GI; summary of the method: as §1
NCI-H522 = assay: Growth inhibition of human NCI-H522 cells at 10 uM after 48 hrs by coulter counter method; conditions: NCI-H522, 48 h, read-out: GI; summary of the method: as §1
COLO 205 = assay: Growth inhibition of human COLO205 cells at 10 uM after 48 hrs by coulter counter method; conditions: COLO 205, 48 h, read-out: GI; summary of the method: as §1
HCT-116 = assay: Growth inhibition of human HCT116 cells at 10 uM after 48 hrs by coulter counter method; conditions: HCT-116, 48 h, read-out: GI; summary of the method: as §1
KM12 = assay: Growth inhibition of human KM12 cells at 10 uM after 48 hrs by coulter counter method; conditions: KM12, 48 h, read-out: GI; summary of the method: as §1
SF-268 = assay: Growth inhibition of human SF268 cells at 10 uM after 48 hrs by coulter counter method; conditions: SF-268, 48 h, read-out: GI; summary of the method: as §1
SF-539 = assay: Growth inhibition of human SF539 cells at 10 uM after 48 hrs by coulter counter method; conditions: SF-539, 48 h, read-out: GI; summary of the method: as §1
SNB-75 = assay: Growth inhibition of human SNB75 cells at 10 uM after 48 hrs by coulter counter method; conditions: SNB-75, 48 h, read-out: GI; summary of the method: as §1
U-251 = assay: Growth inhibition of human U251 cells at 10 uM after 48 hrs by coulter counter method; conditions: U-251, 48 h, read-out: GI; summary of the method: as §1
M14 = assay: Growth inhibition of human M14 cells at 10 uM after 48 hrs by coulter counter method; conditions: M14, 48 h, read-out: GI; summary of the method: as §1
SK-MEL-2 = assay: Growth inhibition of human SK-MEL-2 cells at 10 uM after 48 hrs by coulter counter method; conditions: SK-MEL-2, 48 h, read-out: GI; summary of the method: as §1
SK-MEL-28 = assay: Growth inhibition of human SK-MEL-28 cells at 10 uM after 48 hrs by coulter counter method; conditions: SK-MEL-28, 48 h, read-out: GI; summary of the method: as §1
UACC-62 = assay: Growth inhibition of human UACC62 cells at 10 uM after 48 hrs by coulter counter method; conditions: UACC-62, 48 h, read-out: GI; summary of the method: as §1
IGROV-1 = assay: Growth inhibition of human IGROV1 cells at 10 uM after 48 hrs by coulter counter method; conditions: IGROV-1, 48 h, read-out: GI; summary of the method: as §1
OVCAR-4 = assay: Growth inhibition of human OVCAR4 cells at 10 uM after 48 hrs by coulter counter method; conditions: OVCAR-4, 48 h, read-out: GI; summary of the method: as §1
OVCAR-8 = assay: Growth inhibition of human OVCAR8 cells at 10 uM after 48 hrs by coulter counter method; conditions: OVCAR-8, 48 h, read-out: GI; summary of the method: as §1
SK-OV-3 = assay: Growth inhibition of human SKOV3 cells at 10 uM after 48 hrs by coulter counter method; conditions: SK-OV-3, 48 h, read-out: GI; summary of the method: as §1
786-0 = assay: Growth inhibition of human 786-0 cells at 10 uM after 48 hrs by coulter counter method; conditions: 786-0, 48 h, read-out: GI; summary of the method: as §1
CAKI-1 = assay: Growth inhibition of human Caki1 cells at 10 uM after 48 hrs by coulter counter method; conditions: CAKI-1, 48 h, read-out: GI; summary of the method: as §1
SN12C = assay: Growth inhibition of human SN12C cells at 10 uM after 48 hrs by coulter counter method; conditions: read-out: GI; summary of the method: as §1
UO-31 = assay: Growth inhibition of human UO31 cells at 10 uM after 48 hrs by coulter counter method; conditions: UO-31, 48 h, read-out: GI; summary of the method: as §1
PC-3 = assay: Growth inhibition of human PC3 cells at 10 uM after 48 hrs by coulter counter method; conditions: PC-3, 48 h, read-out: GI; summary of the method: as §1
MCF7 = assay: Growth inhibition of human MCF7 cells at 10 uM after 48 hrs by coulter counter method; conditions: MCF7, 48 h, read-out: GI; summary of the method: as §1
MDA-MB-231 = assay: Growth inhibition of human MDA-MB-231 cells at 10 uM after 48 hrs by coulter counter method; conditions: MDA-MB-231, 48 h, read-out: GI; summary of the method: as §1
[2] = Growth inhibition of human Hs 578T cells at 10 uM after 48 hrs by coulter counter method; conditions: read-out: GI; summary of the method: as §1
T47D = assay: Growth inhibition of human T47D cells at 10 uM after 48 hrs by coulter counter method; conditions: read-out: GI; summary of the method: as §1
MDA-MB-468 = assay: Growth inhibition of human MDA-MB-468 cells at 10 uM after 48 hrs by coulter counter method; conditions: MDA-MB-468, 48 h, read-out: GI; summary of the method: as §1
CCRF-CEM = assay: Growth inhibition of human CCRF-CEM cells at 10 uM after 48 hrs by coulter counter method; conditions: read-out: GI; summary of the method: as §1
SR = assay: Growth inhibition of human SR cells at 10 uM after 48 hrs by coulter counter method; conditions: read-out: GI; summary of the method: as §1
HT-29 = assay: Growth inhibition of human HT-29 cells at 10 uM after 48 hrs by coulter counter method; conditions: HT-29, 48 h, read-out: GI; summary of the method: as §1
BT-549 = assay: Growth inhibition of human BT549 cells at 10 uM after 48 hrs by coulter counter method; conditions: BT-549, 48 h, read-out: GI; summary of the method: as §1
SF-295 = assay: Growth inhibition of human SF295 cells at 10 uM after 48 hrs by coulter counter method; conditions: SF-295, 48 h, read-out: GI; summary of the method: as §1

Compound	inhibition of growth at 10 µM (HL-60(TB)) [%]	inhibition of growth at 10 µM (K562) [%]	inhibition of growth at 10 µM (MOLT-4) [%]	inhibition of growth at 10 µM (A549) [%]	inhibition of growth at 10 µM (HOP-92) [%]	inhibition of growth at 10 µM (NCI-H226) [%]	inhibition of growth at 10 µM (NCI-H23) [%]	inhibition of growth at 10 µM (NCI-H522) [%]	inhibition of growth at 10 µM (COLO 205) [%]	inhibition of growth at 10 µM (HCT-116) [%]	inhibition of growth at 10 µM (KM12) [%]	inhibition of growth at 10 µM (SF-268) [%]	inhibition of growth at 10 µM (SF-539) [%]	inhibition of growth at 10 µM (SNB-75) [%]	inhibition of growth at 10 µM (U-251) [%]	inhibition of growth at 10 µM (M14) [%]	inhibition of growth at 10 µM (SK-MEL-2) [%]	inhibition of growth at 10 µM (SK-MEL-28) [%]	inhibition of growth at 10 µM (UACC-62) [%]	inhibition of growth at 10 µM (IGROV-1) [%]	further results
CSc1nc2ccccc2c(=O)n1-c1ccc(Cl)cc1	32	44.1	31.4	30	30	30	30	30	30	30	30	30	30	30	30	30	30	30	30	30	inhibition of growth at 10 µM [1]: 35.8%; inhibition of growth at 10 µM (OVCAR-4): 30%; inhibition of growth at 10 µM (OVCAR-8): 30%; inhibition of growth at 10 µM (SK-OV-3): 30%; inhibition of growth at 10 µM (786-0): 30%; inhibition of growth at 10 µM (CAKI-1): 30%; inhibition of growth at 10 µM (SN12C): 30%; inhibition of growth at 10 µM (UO-31): 30%; inhibition of growth at 10 µM (PC-3): 50.3%; inhibition of growth at 10 µM (MCF7): 30%; inhibition of growth at 10 µM (MDA-MB-231): 30%; inhibition of growth at 10 µM [2]: 30%; inhibition of growth at 10 µM (T47D): 47%; inhibition of growth at 10 µM (MDA-MB-468): 30%
COc1ccc(C2NC(=O)Nc3ccc(C(=O)Nc4ccccn4)cc32)cc1 (stereo not given)	30	30	30	30	30	30	30	30	30	30	30	30	30	30	30	30	30	30	30	30	inhibition of growth at 10 µM (CCRF-CEM): 30%; inhibition of growth at 10 µM (SR): 30%; inhibition of growth at 10 µM (HT-29): 30%; inhibition of growth at 10 µM (OVCAR-4): 30%; inhibition of growth at 10 µM (OVCAR-8): 30%; inhibition of growth at 10 µM (SK-OV-3): 30%; inhibition of growth at 10 µM (786-0): 30%; inhibition of growth at 10 µM (CAKI-1): 30%; inhibition of growth at 10 µM (SN12C): 30%; inhibition of growth at 10 µM (UO-31): 34.3%; inhibition of growth at 10 µM (PC-3): 30%; inhibition of growth at 10 µM (MCF7): 30%; inhibition of growth at 10 µM (MDA-MB-231): 30%; inhibition of growth at 10 µM [2]: 30%; inhibition of growth at 10 µM (BT-549): 30%; inhibition of growth at 10 µM (T47D): 37.6%; inhibition of growth at 10 µM (MDA-MB-468): 30%
COc1ccc(C2NC(=O)Nc3ccc(CNc4ccccn4)cc32)cc1 (stereo not given)	30	30	30	30	30	30	30	30	30	36.8	30	30	30	30	30	30	30	30	30	30	inhibition of growth at 10 µM (CCRF-CEM): 30%; inhibition of growth at 10 µM (SR): 30%; inhibition of growth at 10 µM (HT-29): 30%; inhibition of growth at 10 µM (OVCAR-4): 30%; inhibition of growth at 10 µM (OVCAR-8): 30%; inhibition of growth at 10 µM (SK-OV-3): 30%; inhibition of growth at 10 µM (786-0): 30%; inhibition of growth at 10 µM (CAKI-1): 30%; inhibition of growth at 10 µM (SN12C): 30%; inhibition of growth at 10 µM (UO-31): 30%; inhibition of growth at 10 µM (PC-3): 30%; inhibition of growth at 10 µM (MCF7): 30%; inhibition of growth at 10 µM (MDA-MB-231): 30.2%; inhibition of growth at 10 µM [2]: 30%; inhibition of growth at 10 µM (BT-549): 30%; inhibition of growth at 10 µM (T47D): 33.1%; inhibition of growth at 10 µM (MDA-MB-468): 30%
COc1ccc(-n2c(Nc3cc(O)[nH]c(=O)n3)nc3ccccc3c2=O)cc1																					inhibition of growth at 10 µM (SF-295): 80.8%
CCn1c(Nc2cc(O)nc(S)n2)nc2ccccc2c1=O																					inhibition of growth at 10 µM (SF-295): 59.9%
